Measurements from PubChem BioAssay AID2152 (The Scripps Research Institute Molecular Screening Center, 2009).
The campaign covered roughly 2,300 compounds. About 25 (1%) were called active. This excerpt belongs to a sample that is enriched for actives. A number with no mark means an inactive call.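 The calls were made as follows: active = mean inhibition over three replicate wells above the hit threshold derived in the earlier primary screen (cut at about 45% in these data); inactive = the rest.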

These compounds were tested on Hepatitis C virus core protein (core106 dimerization) (assay: inhibitors of HCV core protein dimerization, confirmation, biochemical, TR-FRET, triplicate (AID 2152;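 also: 0% = DMSO wells and 100% = unlabelled core106 competitor control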)). Conditions: TR-FRET GST-/Flag-core106 dimerization, HTRF; at 5 µM; hits give high values.
Outline: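 Material: GST- and Flag-tagged HCV core106 peptides, dimerization via antibody TR-FRET. Medium: HEPES/KF buffer, pH 7.45. Doses: one 5 µM dose, 0.5% DMSO. Times: 4 h incubation, 22.5 °C. Detection: TR-FRET, excitation 340 nm, emission 671 and 617 nm. Measure: percent inhibition from emission ratio. Controls: unlabelled core106 and DMSO wells.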

| SMILES | inhibition |
| --- | --- |
| Cc1ccccc1N1C(S)=C(C#N)C(=O)NC1c1ccco1 (centres undefined) | 9.88% |
| CC1(C)Cc2c(C#N)c(N3CCN(C(=O)c4ccccc4Cl)CC3)nc(-c3ccco3)c2CS1 | 16.3% |
| COc1ccccc1/C=C/C=c1\sc2nc(=O)c(Cc3ccccc3)nn2c1=O | 46.4% (active) |
| O=C(O)C/C(=C\c1cc(Cl)c2c(c1)OCO2)c1nc2ccccc2s1 | 4.02% |
| O=C(COC(=O)C1c2ccccc2Oc2ccccc21)Nc1ccc2c(c1)OCO2 | -1.06% |
| Cc1cc(C)c(S(=O)(=O)N2CCOC2CNC(=O)C(=O)NCCc2ccc(S(N)(=O)=O)cc2)c(C)c1 (centres undefined) | -0.31% |
| COc1ccccc1CCNC(=O)c1cc(-c2ccccn2)nc2ccc(Br)cc12 | -9.45% |
| O=C(c1ccco1)N1CCN(c2nc(C3CC3)nc3c2nnn3Cc2ccccc2Cl)CC1 | -2.25% |
| N#Cc1ccsc1NC(=O)COc1ccc(-c2nnco2)cc1 | 3.2% |
| COC(=O)/C=c1/s/c(=C(\C#N)C(=O)NCc2ccco2)n(-c2ccc(C)cc2)c1=O | -4.05% |
| O=C(CN(c1ccc(Cl)c(C(F)(F)F)c1)S(=O)(=O)c1ccccc1)N/N=C/c1cccc2c1OCCO2 | -4.47% |
| O=C(Nc1ccc(N2CCCC2)c(Cl)c1)c1ccc2c(c1)OCCO2 | -0.93% |
| COc1ccc(/C=N/NC(=O)c2nn(-c3ccc(Cl)cc3)c(=O)c3c(N)scc23)cc1 | 9.33% |
| N#C/C(=N\Nc1ccc(S(=O)(=O)N2CCc3ccccc32)cc1)C(N)=S | -0.77% |
| N#CC1=C(N)SC(N)=C(C#N)C1CCc1ccccc1 | -1.8% |
| O=C(O)CCC(=O)N1N=C(c2cccs2)CC1c1cn(-c2ccccc2)nc1-c1ccccc1 (centres undefined) | 7.42% |
| CCn1cc([N+](=O)[O-])c(C(=O)N2N=C(c3cccc4ccccc34)CC2c2ccccc2O)n1 (centres undefined) | 7.15% |
| Cn1c(SCC(=O)Nc2sccc2C#N)nnc1-c1ccccc1 | -0.16% |
| Cc1ccc(C)c(N2CCN(C(=O)CSc3ccsc3[N+](=O)[O-])CC2)c1 | 12.5% |
| O=C(O)C1Nc2c(O)cccc2C2C=CCC12 (centres undefined) | 53.8% (active) |
| CC(C)(C)C(=O)COC(=O)c1c2c(nc3ccccc13)CCC2 | -3.89% |
| COc1ccc(-n2nc3cc(C)c(NC(=S)NC(=O)c4ccccc4C)cc3n2)cc1 | 14.3% |
| Cc1cc([N+](=O)[O-])cc2c1NC(c1ccccn1)C1CC=CC21 (centres undefined) | 8.17% |
| C/C=C\C=C/C(=O)Nc1cccc(C2=NOC3(C2)C[C@@H](C(N)=O)N(C(=O)[C@H]2CCC(=O)N2)C3)c1 (some centres undefined) | -14.3% |
| COc1ccc(C2=NN(C(=O)CSc3nc(=O)n4cccc(C)c4n3)C(c3ccc(C)cc3)C2)cc1 (centres undefined) | 21.8% |
| COc1ccccc1C(CCN(Cc1cccs1)C(C)=O)c1ccco1 (centres undefined) | -3.29% |
| CCCc1nc2sc3c(SCC(=O)NCc4ccco4)ncnc3c2c2c1CCC2 | 15.9% |

| SMILES | inhibition |
| --- | --- |
| c1ccc(-c2cc(-c3nn4c(-c5ccco5)nnc4s3)c3ccccc3n2)cc1 | 16.7% |
| Cc1cc(Br)c2nc3c(c(C(=O)O)c2c1)CCCCC3 | 46.4% (active) |
| Cc1[nH]c2ccccc2c1CCNC(=O)c1ccc2c(c1[N+](=O)[O-])C(=O)c1ccccc1C2=O | -6.67% |
| Cc1ccccc1N1CC(C(=O)Nc2nnc(SCc3ccccn3)s2)CC1=O (centres undefined) | 0.24% |
| O=C(Nc1ccc(Cl)c(Cl)c1)Nc1nnc(-c2ccncc2)s1 | 38.8% |
| O=C(NCc1ccco1)C1Cc2ccccc2CN1S(=O)(=O)c1ccccc1F (centres undefined) | 18.4% |
| O=C(CN1CCN(c2ccc(F)cc2)CC1)NC(=O)NCc1ccco1 | -6.85% |
| COC(=O)c1ccccc1NC(=O)CN1C(=O)C2CCCN2c2ncc(Cl)cc21 (centres undefined) | 4.11% |
| CC1=CC(=O)c2c(O)ccc(O)c2C1=O | 35% |
| CCOc1cc(/C=C2\C(=O)N(c3nc(-c4ccc(Br)cc4)cs3)N=C2c2ccccc2)ccc1O | 58.1% (active) |
| COC(=O)c1ccc(Nc2cc(C)nc(-c3ccccc3O)n2)cc1 | 6.69% |
| CCN(CC(=O)Nc1ccc(OC)cc1)C(=O)Cc1cccs1 | 6.25% |
| C=CCn1nnc2sc3c(c2c1=O)CCC(C)C3 (centres undefined) | -1.29% |
| CCCCc1nc2sc3c(SCC(=O)NCc4ccco4)ncnc3c2c2c1CCC2 | 52.8% (active) |
| COc1ccc(C=O)cc1COc1ccc(F)cc1F | -6.06% |
| CNC(=O)COC(=O)c1cc(-c2ccco2)nc2ccccc12 | 12.2% |
| C=CCN1C=C2C(=O)C(C)(OC(=O)CCc3ccccc3)C(=O)C=C2C=C1c1ccc(C#N)cc1 (centres undefined) | 0.52% |
| Cc1c(C(=O)Nc2ccc(Cl)cc2)c2ccccn2c1C(=O)c1ccc([N+](=O)[O-])cc1 | -5.31% |
| O=C(Nc1ccc2c(c1)OCO2)c1cc(-c2cccnc2)nc2ccccc12 | -0.48% |
| COc1ccc(/C=N\NS(=O)(=O)c2ccc(Cl)cc2)cc1COc1ccccc1[N+](=O)[O-] | -7.14% |
| Cc1cc(Cl)ccc1OC(C)C(=O)Nc1ccc(S(=O)(=O)Nc2cnc3ccccc3n2)cc1 (centres undefined) | -3.49% |
| O=C(N/N=C/c1ccc([N+](=O)[O-])o1)c1cn(-c2ccccc2)nc1-c1ccc(Cl)cc1 | -1.11% |
| O=C(Cn1c(=O)c2c(ncn2C2CCCC2)n(Cc2ccccc2)c1=O)N1CCc2ccccc21 | 5.72% |
| COc1ccc(-c2cc(OC(=O)c3ccc(F)cc3)c3c(C)oc(C)c3c(=O)c2)cc1 | 0.02% |
| CC(C)C(C)(C#N)NC(=O)CSc1nc2scc(-c3ccco3)c2c(=O)n1-c1ccccc1 (centres undefined) | -0.21% |
| CCOC(=O)c1nn(-c2ccccc2C)c2nc(-c3ccc(Cl)cc3)c(C#N)c(=O)n12 | 3.54% |
| Cc1ccc2c(c1C)NC(C(=O)O)C1CC=CC21 (centres undefined) | 17.4% |

| SMILES | inhibition |
| --- | --- |
| O=c1[nH]c(C(Cl)Cl)nc2sc3c(c12)CCN(Cc1ccccc1)C3 | 14.3% |
| N=c1c(C(=O)NCc2ccco2)cc2c(=O)n3ccccc3nc2n1Cc1ccc(Cl)cc1 | 9.28% |
| CCOc1cc(/C=N\NC(=O)c2ccc(NC(=O)C(C)(C)C)cc2)ccc1OC(=O)c1cccc(C)c1 | -6.21% |
| O=C(NCc1ccco1)C(c1ccco1)N(C(=O)Cn1nnc2ccccc21)c1ccc2c(c1)CCC2 (centres undefined) | 6.56% |
| Cc1ccc(C)c(S(=O)(=O)N2CCC(c3nc4c(nnn4Cc4ccc5c(c4)OCCO5)c(=O)[nH]3)CC2)c1 | 7.31% |
| Cc1ccc2nc(N3CCN(S(=O)(=O)c4ccc5c(c4)OCCO5)CC3)c(C#N)cc2c1 | 14.6% |
| Cc1cc(C#N)c(C)n1-c1cc(S(=O)(=O)N2CCOCC2)ccc1N1CCCC1 | 2.12% |
| COc1cccc(NC(=S)Nc2cc(C)cc(C)n2)c1 | 72.9% (active) |
| O=Cc1cn(-c2ccccc2)nc1-c1cc2c(ccc3ccccc32)oc1=O | -0.21% |
| Cc1ccc2nc(/C(C#N)=C\c3ccc(Oc4ccc(C(F)(F)F)cc4[N+](=O)[O-])cc3)[nH]c2c1 | -6.22% |
| CCCCN(C(=O)c1cc(-c2ccco2)nc2ccccc12)c1c(N)n(CCCC)c(=O)[nH]c1=O | -1.63% |
| COc1ccc(-n2c(-c3ccccc3)nc(=S)c3c2CCCC3)cc1 | 33.8% |
| O=C1c2c(O)cccc2Cc2cccc(O)c21 | 53.6% (active) |
| Cc1ccc(OCC(=O)c2cc(C)c(C)cc2C)c([N+](=O)[O-])n1 | -9.54% |
| COc1cccc(-n2c(SCC(=O)Nc3cc(C)on3)nc3c([nH]c4ccccc43)c2=O)c1 | -2.22% |
| COc1ccccc1NC(=O)c1ccc(SCC(=O)NCc2ccccc2Cl)c([N+](=O)[O-])c1 | -1.75% |
| CCN1C=C(Cc2cccs2)C2=C(C1)C(c1cccs1)C(C#N)=C(N)O2 (centres undefined) | -3.27% |
| Cc1ccc(C2C(C#N)=C(N)SC(N)=C2C#N)c(C)c1 | 58% (active) |
| NC(=O)c1ccsc1NC(=O)COC(=O)/C=C/c1ccc([N+](=O)[O-])cc1 | 7.73% |
| O=C1C(Cc2ccccc2)S/C(=N/N=C/c2ccco2)N1c1ccccc1 (centres undefined) | -8.03% |
| CC(=O)c1ccc(NC(=O)/C(=C\c2ccccc2)NC(=O)/C=C/c2ccccc2)cc1 | -3.84% |
| COc1ccc(/C=C2\SC(=S)N(NC(=O)c3csc4c3CCCC4)C2=O)cc1 | -8.8% |
| CC(C)Cn1c(-c2ccccc2)nc(=S)c2c1CCCC2 | 2.05% |
| O=C(NCc1cccnc1)c1ccc(COc2cccc3ccccc23)o1 | 4.61% |
| Cc1cc(C)c2nc(-c3ccccn3)cc(C(=O)Nc3ccc(S(=O)(=O)Nc4cc(C)on4)cc3)c2c1 | 14.4% |
